Where “and” joins values, the source holds several entries; their conditions need not be identical. Equal values may be shown once.

A word on the ED50: it is the midpoint of the dose-response relation. The low end stands for greater potency, the high end for weaker potency. Broadly, the LD50 is the dose at which mortality reaches 50%. A high value points to lower toxicity.

For series [1], the system named is Mus musculus. As to the kind of experiment: Protective index defined as ND50 (p.o.) divided by MES ED50(op). The class given is functional. In outline:
(§1)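 Ratio of ND50 from the wire traction test to MES ED50, both measured by the same route (ip or oral) in the same animals. Quantal dose-response data for each were evaluated by Litchfield-Wilcoxon.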

Series [2] deals with Mus musculus. As to the kind of experiment: Dose causing a neurological deficit in 50% of mice following p.o. administration. The class given is functional. Summed up: (§2)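 Traction test in male Hilltop ICR-derived mice (19-30 g, groups of 8-10) just before electroshock, 15 min after ip or 30 min after oral dosing. Mice placed on a 16-gauge, 65-cm copper wire 40 cm above the table; deficit scored as failure to stay on for 10 s. ND50 with 95% limits by Litchfield-Wilcoxon.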

The test system of series [3] is Mus musculus. As to the kind of experiment: Anticonvulsant activity in mouse maximal electroshock assay following i.p. administration. Type of series: functional. Conditions: ip. Summed up:
(§3)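 Male Hilltop ICR-derived mice (19-30 g), groups of 8-10, dosed ip with compound or aqueous vehicle. After 15 min pretreatment, a transcorneal 60-Hz, 50 mA shock was given for 0.2 s. Just before the shock, each mouse was tested on a horizontal wire (10 s). Quantal data were analysed by Litchfield-Wilcoxon to give ED50 with 95% confidence limits.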

For series [4], the system named is Mus musculus. Nature of the series: Dose of compound causing a neurological deficit in 50% of mice after ip administration. The class given is functional. In outline:
as §2

In series [5] the test system is Mus musculus. As to the kind of experiment: Protective index is defined as ND50 (i.p.) divided by MES ED50(i.p.). The class given is functional. Summed up:
as §1

In series [6] the test system is Mus musculus. Nature of the series: Compound was evaluated for anticonvulsant activity by maximal electroshock assay(MES) in mice after po administration; 68-149. Type of series: functional. Summed up:
(§4)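 Male Hilltop ICR-derived mice (19-30 g), groups of 8-10, given compound or aqueous vehicle orally. The transcorneal 60-Hz shock (50 mA, 0.2 s) followed a 30 min pretreatment and a wire-hang neurological check (10 s). ED50 and 95% confidence limits were obtained from quantal data by the Litchfield-Wilcoxon method.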
For orientation: The maximal electroshock test induces tonic seizures with an electrical stimulus.

The subject of series [7] is Mus musculus. Nature of the series: Dose of compound causing a neurological deficit in 50% of mice after ip administration; 32-89. Type of series: functional. Summed up:
as §2

Series [8] is described as follows: Lethal dose was measured in mice after ip administration. The class given is toxicity, organism-based. To be noted: mouse, in vivo. In outline: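 Male Simonsen ICR-derived mice (16-24 g), groups of three, given compound ip in increasing doses within a behavioral screen. Deaths counted on day 5, and LD50 estimated from 5-day survival. Quantal data analysed by the Litchfield-Wilcoxon method.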

Series [9] has as its system Mus musculus. As to the kind of experiment: Compound was evaluated for anticonvulsant activity by maximal electroshock assay(MES) in mice after po administration; 33-62. Type of series: functional. In outline:
as §4

In series [10] the test system is Mus musculus. Nature of the series: Dose of compound causing a neurological deficit in 50% of mice after ip administration; 70-93. Type of series: functional. Summed up: as §2
The subject of series [11] is Mus musculus. As to the kind of experiment: Compound was evaluated for anticonvulsant activity by maximal electroshock assay(MES) in mice after ip administration; 23-38. Type of series: functional. In outline: as §3
The subject of series [12] is Mus musculus. Nature of the series: Compound was evaluated for anticonvulsant activity by maximal electroshock assay(MES) in mice after ip administration; 37-68. Type of series: functional. In outline:
as §3

The subject of series [13] is Mus musculus. Nature of the series: Dose causing a neurological deficit in 50% of mice after ip administration. The class given is functional. Summed up:
as §2

Series [14] concerns Mus musculus. Nature of the series: Compound was evaluated for anticonvulsant activity by maximal electroshock assay(MES) in mice after ip administration; 9-26. The class given is functional. In outline:
as §3

Series [15] has as its system Mus musculus. Nature of the series: Dose of compound causing a neurological deficit in 50% of mice after ip administration; 17-61. Type of series: functional. In outline: as §2
For series [16], the system named is Mus musculus. As to the kind of experiment: Compound was evaluated for anticonvulsant activity by maximal electroshock assay(MES) in mice after ip administration; 27-41. Type of series: functional. In outline:
as §3

Series [17] concerns Rattus norvegicus. As to the kind of experiment: Dose of compound causing a neurological deficit in 50% of rat after po administration. The class given is functional. Summed up:
(§5)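 Rats (Simonsen Sprague-Dawley-derived, 80-110 g, groups of 8-10) placed on a suspended 16-gauge, 65-cm copper wire just before electroshock. Deficit scored as inability to remain for 8 s. Pretreatment was 15 min ip or 30 min oral. Quantal data analysed by Litchfield-Wilcoxon to give ND50 with 95% limits.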

Series [18] deals with Mus musculus. As to the kind of experiment: Dose of compound causing a neurological deficit in 50% of mice after ip administration; 80-115. Type of series: functional. Summed up: as §2
The test system of series [19] is Rattus norvegicus. As to the kind of experiment: Compound was evaluated for anticonvulsant activity by maximal electroshock assay(MES) in rat after po administration; 30-125. Type of series: functional. Summed up:
(§6)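 Male Simonsen Sprague-Dawley-derived rats, 80-110 g, groups of 8-10, dosed with compound or aqueous vehicle; pretreatment 15 min after ip or 30 min after oral dosing. Transcorneal electroshock, 150 mA, 60 Hz, 0.2 s, given after the wire test. ED50 with 95% confidence limits from quantal data by Litchfield-Wilcoxon.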

The test system of series [20] is Mus musculus. Nature of the series: Compound was evaluated for anticonvulsant activity by maximal electroshock assay(MES) in mice after ip administration; 31-39. Type of series: functional. In outline:
as §3

In series [21] the test system is Rattus norvegicus. As to the kind of experiment: Dose of compound causing a neurological deficit in 50% of rat after ip administration; 119-211. The class given is functional. Summed up: as §5
Series [22] concerns Rattus norvegicus. As to the kind of experiment: Compound was evaluated for anticonvulsant activity by maximal electroshock assay(MES) in rat after ip administration; 14-33. The class given is functional.
The test system of series [23] is Mus musculus. As to the kind of experiment: Compound was evaluated for anticonvulsant activity by maximal electroshock assay(MES) in mice after po administration; 55-125. Type of series: functional. In outline: as §4
Series [24] concerns Mus musculus. Nature of the series: Dose of compound causing a neurological deficit in 50% of mice after ip administration; 34-82. The class given is functional. Summed up:
as §2

For series [25], the system named is Mus musculus. As to the kind of experiment: Compound was evaluated for anticonvulsant activity by maximal electroshock assay(MES) in mice after ip administration; 14-24. Type of series: functional. Summed up:
as §3

For series [26], the system named is Rattus norvegicus. Nature of the series: Compound was evaluated for anticonvulsant activity by maximal electroshock assay(MES) in rat after po administration. The class given is functional. Summed up: as §6
The test system of series [27] is Mus musculus. Nature of the series: compound was evaluated for anticonvulsant activity by maximal electroshock assay(MES) in mice after po administration. Type of series: functional. Summed up:
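Male Hilltop ICR-derived mice, 19-30 g, groups of 8-10, dosed orally with compound or aqueous vehicle. Transcorneal electroshock (50 mA, 60 Hz, 0.2 s) delivered 30 min after dosing, immediately after a wire-hang neurological test. ED50 with 95% confidence limits estimated from quantal data by Litchfield-Wilcoxon.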

In series [28] the test system is Rattus norvegicus. As to the kind of experiment: Dose of compound causing a neurological deficit in 50% of rat after ip administration. The class given is functional. Summed up: as §5
Series [29] relates to Rattus norvegicus. Nature of the series: Compound was evaluated for anticonvulsant activity by maximal electroshock assay(MES) in rat after ip administration.

Regarding `CCc1ccc2cc(C3(Cn4ccnc4)OCCO3)ccc2c1.Cl`, the results for the PI with Mus musculus [1] and in the series with Mus musculus [5] were greater than 2 and greater than 4, respectively. Further, the values for the ND50 in the series on Mus musculus [2] and with Mus musculus [4] were greater than 200 mg/kg and greater than 100 mg/kg, respectively. The 50% effective dose (ED50) with Mus musculus [3] is 25 mg/kg; with Mus musculus [6], 100 mg/kg.
With `CC1(C)COC(Cn2ccnc2)(c2ccc3ccccc3c2)OC1.Cl`, the ND50 in the series with Mus musculus [7] is 52 mg/kg; in the series on Mus musculus [2], greater than 100 mg/kg. Further, the PI in the series with Mus musculus [1] is reported as greater than 2.1; with Mus musculus [5], 2. The LD50 in [8] was greater than 100 mg/kg. The ED50 with Mus musculus [9] turned out to be 47 mg/kg.
The compound `CC(C)c1ccc(C(=O)Cn2ccnc2)c2ccccc12.Cl` yielded an ND50 in the series on Mus musculus [10] of 81 mg/kg. In the series with Mus musculus [11], this compound returned an ED50 of 28 mg/kg. The compound further registered a PI in the series with Mus musculus [5] of 2.9.
As to `Cl.O=C(Cn1ccnc1)c1ccc2cc(Cl)ccc2c1`, the 50% effect level in the series on Mus musculus [12] (ED50) was put at a dose of 51 mg/kg. The compound also returned an ND50 in the series on Mus musculus [13] greater than 100 mg/kg. Besides, the PI in the series with Mus musculus [5] is given as greater than 2.
In turn, `O=S(=O)(O)O.c1ccc(OC(Cn2ccnc2)c2ccc3ccccc3c2)cc1` (stereo not drawn) showed an ED50 in the series with Mus musculus [14] of 15 mg/kg. Besides, in the series on Mus musculus [5], the PI was found to be 2.1. Moreover, the ND50 with Mus musculus [15] is 32 mg/kg.
As for `c1ccc2cc(C3(CCn4ccnc4)OCCO3)ccc2c1`, the ND50 with Mus musculus [13] is greater than 100 mg/kg. The compound also gave a median effective dose (ED50) with Mus musculus [16] of 35 mg/kg. The same compound yielded a PI in the series on Mus musculus [5] greater than 2.9.
For `OC(Cn1ccnc1)c1cccc2ccccc12` (stereo not drawn), the ND50 in the series with Rattus norvegicus [17] was greater than 300 mg/kg; in the series with Mus musculus [18], 89 mg/kg; in the series on Rattus norvegicus [21] it was 153 mg/kg; with Mus musculus [2] it was greater than 300 mg/kg. Also, the ED50 in the series on Rattus norvegicus [19] was 62 mg/kg; with Mus musculus [20], 34 mg/kg; in the series on Rattus norvegicus [22], 24 mg/kg; with Mus musculus [23] it was 82 mg/kg. Besides, the PI was >3.7 and >4.8 with Mus musculus [1]; 2.6 and 6.4 in the series on Mus musculus [5]. In addition, the LD50 in series [8] is greater than 300 mg/kg.
The compound `COC(Cn1ccnc1)c1cccc2ccccc12` (stereo not drawn) had a PI with Mus musculus [5] of 2.7. In addition, the ND50 in the series on Mus musculus [24] came out at 51 mg/kg. Moreover, it took a dose of 19 mg/kg to reach the 50% effect level with Mus musculus [25] (ED50).
For `O=C1NC(=O)C(c2ccccc2)(c2ccccc2)N1` [PHENYTOIN], the ND50 in the series with Rattus norvegicus [17] was greater than 300 mg/kg; in the series with Mus musculus [2], greater than 200 mg/kg; in the series on Rattus norvegicus [28], greater than 300 mg/kg; with Mus musculus [13], greater than 300 mg/kg. The ED50 in the series with Rattus norvegicus [26] came out at 85 mg/kg; in the series with Mus musculus [27] it was 22 mg/kg; with Mus musculus [3], 13 mg/kg; with Rattus norvegicus [29], 21 mg/kg. For the same compound, the LD50 in [8] was greater than 300 mg/kg. Besides, in the series with Mus musculus [5], the PI is on record as greater than 23.1.

Values taken from ChEMBL document CHEMBL1121883, “1-(Naphthylalkyl)-1H-imidazole derivatives, a new class of anticonvulsant agents” (J Med Chem, 1981).
